Activity calls are given as the source filed them. The calls are words filed in the database; no cut-off is given here.
Tests used:
[1] = species on record: Homo sapiens; assay: Effect on slipped DNA synthesis assessed as enhanced synthesis at 40 uM relative to control
[2] = Effect on DNA binding assessed as binding to HT3GATC synthetic oligo sequence code by measuring fluorescence quenching due to GC base pairs next to bulge in bulge binding assay; parameters: species or system Homo sapiens
Procedure, shortened: (§1)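 Dissociation constants for a panel of 17 synthetic bulged oligos, taken from changes in drug fluorescence in emission spectra (excitation 360 nm, emission 480 nm) at 5 °C. Binding appears either as quenching or as stimulation of drug fluorescence. Values are given with standard deviations.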

[3] = Effect on DNA binding assessed as binding to HT3CGTA synthetic oligo sequence code by measuring fluorescence stimulation due to AT base pairs next to bulge in bulge binding assay; parameters: species or system Homo sapiens; procedure, shortened: as §1
[4] = Effect on DNA binding assessed as binding to DA12:BA14 synthetic oligo sequence code by measuring fluorescence stimulation due to AT base pairs next to bulge in bulge binding assay; parameters: species or system Homo sapiens; procedure, shortened: as §1
[5] = Effect on DNA binding assessed as binding to HT3CGTC synthetic oligo sequence code by measuring fluorescence quenching due to GC base pairs next to bulge in bulge binding assay; parameters: species or system Homo sapiens; procedure, shortened: as §1
[6] = Effect on DNA binding assessed as binding to HT3GGTA synthetic oligo sequence code by measuring fluorescence stimulation due to AT base pairs next to bulge in bulge binding assay; parameters: species or system Homo sapiens; procedure, shortened: as §1
[7] = Effect on DNA binding assessed as binding to HT3GGTT synthetic oligo sequence code by measuring fluorescence quenching due to GC base pairs next to bulge in bulge binding assay; parameters: species or system Homo sapiens; procedure, shortened: as §1
[8] = Effect on DNA binding assessed as binding to HT3AGTT synthetic oligo sequence code by measuring fluorescence stimulation due to AT base pairs next to bulge in bulge binding assay; parameters: species or system Homo sapiens; procedure, shortened: as §1
[9] = Effect on DNA binding assessed as binding to HT4AGTT synthetic oligo sequence code by measuring fluorescence stimulation due to AT base pairs next to bulge in bulge binding assay; parameters: species or system Homo sapiens; procedure, shortened: as §1
[10] = Effect on DNA binding assessed as binding to HT3AGT synthetic oligo sequence code by measuring fluorescence stimulation due to AT base pairs next to bulge in bulge binding assay; parameters: species or system Homo sapiens; procedure, shortened: as §1
[11] = Effect on DNA binding assessed as binding to HT3AGTC synthetic oligo sequence code by measuring fluorescence stimulation due to AT base pairs next to bulge in bulge binding assay; parameters: species or system Homo sapiens; procedure, shortened: as §1
[12] = Effect on DNA binding assessed as binding to HT3AT synthetic oligo sequence code by measuring fluorescence stimulation due to AT base pairs next to bulge in bulge binding assay; parameters: species or system Homo sapiens; procedure, shortened: as §1
[13] = target: DNA polymerase I Klenow fragment (Escherichia coli) (UniProt P00582); assay: Induction of slipped DNA synthesis assessed as incorporation of [32P]TMP at 40 uM
[14] = Effect on DNA binding assessed as binding to HT3AGCTT synthetic oligo sequence code by measuring fluorescence stimulation due to AT base pairs next to bulge in bulge binding assay; parameters: species or system Homo sapiens; procedure, shortened: as §1
[15] = Effect on DNA binding assessed as binding to HT3GTTG synthetic oligo sequence code by measuring fluorescence quenching due to GC base pairs next to bulge in bulge binding assay; parameters: species or system Homo sapiens; procedure, shortened: as §1
[16] = Effect on DNA binding assessed as binding to HT3AGTA synthetic oligo sequence code by measuring fluorescence stimulation due to AT base pairs next to bulge in bulge binding assay; parameters: species or system Homo sapiens; procedure, shortened: as §1
[17] = Effect on DNA binding assessed as binding to HT3TGTA synthetic oligo sequence code by measuring fluorescence stimulation due to AT base pairs next to bulge in bulge binding assay; parameters: species or system Homo sapiens; procedure, shortened: as §1
[18] = species on record: Homo sapiens; assay: Effect on DNA binding assessed as binding to DA12:DAc12 synthetic oligo sequence code by measuring fluorescence quenching due to GC base pairs next to bulge in bulge binding assay; procedure, shortened: as §1
[19] = Effect on DNA binding assessed as binding to HT3GGTC synthetic oligo sequence code by measuring fluorescence quenching due to GC base pairs next to bulge in bulge binding assay; parameters: species or system Homo sapiens; procedure, shortened: as §1
[20] = Effect on DNA binding assessed as binding to HT3AGTC synthetic oligo sequence code by measuring fluorescence quenching due to GC base pairs next to bulge in bulge binding assay; parameters: species or system Homo sapiens; procedure, shortened: as §1
[21] = Effect on DNA binding assessed as binding to HT3GGTA synthetic oligo sequence code by measuring fluorescence quenching due to GC base pairs next to bulge in bulge binding assay; parameters: species or system Homo sapiens; procedure, shortened: as §1

Compound	Activity [1]	Kd [2]	Kd [3]	Kd [4]	Kd [5]	Kd [7]	Kd [8]	Kd [9]	Kd [10]	Kd [12]	Activity [13]	Kd [14]	Kd [15]	Kd [16]	Kd [17]	Activity [18]	Kd [19]	also measured
CN[C@H]1[C@@H](O[C@@H]2c3cc4ccccc4cc3[C@@H]3[C@H]2CC[C@@]32C(=O)C=Cc3ccc(OC)cc32)O[C@H](C)[C@H](O)[C@@H]1O	15.7	150 nM	160 nM	800 nM	170 nM	110 nM	130 nM	240 nM	4100 nM	13000 nM	37000 cpm	1700 nM	300 nM	1400 nM	550 nM	inactive	160 nM	Kd [6]: 1960 nM; Kd [11]: 260 nM
CN[C@H]1[C@@H](O[C@H]2c3cc4ccccc4cc3[C@H]3[C@@H]2CC[C@]32C(=O)C=Cc3ccc(OC)cc32)O[C@H](C)[C@H](O)[C@@H]1O	31.8	240 nM	110 nM	600 nM	150 nM	140 nM	80 nM	110 nM	8400 nM	10000 nM	75000 cpm	2100 nM	160 nM	220 nM	1130 nM	inactive	100 nM	Kd [20]: 290 nM; Kd [21]: 290 nM

— ChEMBL document CHEMBL1144550, “Molecular probes of DNA bulges: functional assay and spectroscopic analysis” (Bioorg Med Chem, 2007)
